Publication PMC7025391 (The Lancet. Oncology, 2019)
Where two headings read alike, the source gives them in different places.

Key:
[1] = tested on: patients with recurrent EOC or BC; assay: Phase 1b 3+3 dose escalation: DLTs, MTD and RP2D; type: in vivo, human
Procedure, shortened: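 Classic 3+3 design with continuous 28-day cycles: oral alpelisib q.d. plus olaparib tablets b.i.d. Levels were 250/100 mg, 250/200 mg, 300/200 mg and 200/200 mg. Escalation followed 0/3 or 1/6 DLTs in cycle 1, graded by CTCAE v4.03. DLTs were prespecified grade ≥3 treatment-related toxicities. Monitoring was weekly in cycles 1–2, then day 1 of each cycle. Six EOC patients were then expanded at the MTD.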

[2] = Pharmacokinetics: steady state Cmax of alpelisib and olaparib; type: in vivo, human; details: combination; for Effect of the other drug's dosing on Cmax: dose levels 0-3; for Steady state Cmax compared with monotherapy: day 8, 2 hours post dosing
Procedure, shortened: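 Blood sampled for alpelisib and olaparib levels on cycle 1 day 1 (time 0) and on days 8 and 15 at 0, 1, 2, 4 and 8 h after dosing both agents. Patients took oral alpelisib once daily and olaparib tablets twice daily, continuously on 28-day cycles, at alpelisib 200–300 mg with olaparib 100–200 mg.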

[3] = tested on: EOCs that are gBRCAwt but HRD positive and platinum resistant; details: gBRCAwt but HRD positive and platinum resistant EOC; QUADRA study; cited from earlier work
[4] = tested on: patients; details: olaparib monotherapy, SOLO1 study; cited from earlier work
[5] = tested on: EOC patients; details: cited from earlier work

SMILES	MTD and RP2D, alpelisib dose ([1]; orally once daily, combined with olaparib 200 mg twice daily)	Dose proportionality of drug exposure [2]	Effect of the other drug's dosing on Cmax [2]	Steady state Cmax compared with monotherapy [2]	Response to monotherapy [3]	MTD and RP2D, olaparib dose ([1]; orally twice daily (tablet), combined with alpelisib 200 mg once daily)	Fatigue, share of patients [4]	Nausea, share of patients [4]	Vomiting, share of patients [4]	Objective response rate expected from monotherapy ([5]; BRCAwt, platinum-resistant ovarian carcinomas, no ref given)	ORR as monotherapy ([5]; gBRCAwt / BRCAwt platinum resistant patients)	Expected response rate of monotherapy ([5]; platinum resistant gBRCAmut EOC)	Expected response rate of monotherapy ([5]; platinum resistant gBRCAwt EOC)	Expected response rate of monotherapy ([5]; platinum sensitive gBRCAmut EOC)	Expected response rate of monotherapy ([5]; platinum sensitive gBRCAwt EOC)
Cc1nc(NC(=O)N2CCC[C@H]2C(N)=O)sc1-c1ccnc(C(C)(C)C(F)(F)F)c1 [alpelisib]	200 mg	increasing proportionally with increasing dose	unaffected by olaparib dosing	comparable to values when testing these agents as monotherapy	–	–	–	–	–	–	–	–	–	–	–
NC(=O)c1cccc2cn(-c3ccc([C@@H]4CCCNC4)cc3)nc12 [niraparib]	–	–	–	–	10%	–	–	–	–	–	–	–	–	–	–
O=C(c1cc(Cc2n[nH]c(=O)c3ccccc23)ccc1F)N1CCN(C(=O)C2CC2)CC1 [olaparib]	–	increasing proportionally with increasing dose	unaffected by alpelisib dosing	comparable to values when testing these agents as monotherapy	–	200 mg	63%	77%	40%	4–5%	~ 5%	28%	~ 5%	≥ 60%	50%
